Experimental data reported in ChEMBL document CHEMBL3085627 (J Med Chem, 2013).

Tests used:
D(2) dopamine receptor [1] = target: T1, D(2) dopamine receptor (Homo sapiens, UniProt P14416); assay: Displacement of [3H]-spiperone from human dopamine D2L receptor expressed in CHO cell membranes after 3 hrs by liquid scintillation counting analysis
Outline: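 Competition against the radiolabeled antagonist [3H]spiperone at human D2L receptor in FlpIn CHO cell membranes. Affinity is reported as Ki.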

D(2) dopamine receptor [2] = target: T1, D(2) dopamine receptor; assay: Agonist activity at human dopamine D2L receptor expressed in CHO […] assessed as inhibition of forskolin-stimulated cAMP production after 30 mins by Alphascreen assay; format: functional, cell-based
Outline: (§1)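 Concentration-response curves are fitted to the operational model of agonism to derive functional affinity (pKA) and efficacy (τ). The transduction coefficient log(τ/KA) is calculated per pathway, and bias is expressed as ΔΔlog(τ/KA). Statistical comparison uses Student's t-test.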

D(2) dopamine receptor [3] = target: T1, D(2) dopamine receptor; assay: Agonist activity at human dopamine D2L receptor expressed in CHO […] assessed as phosphorylation of ERK1/2 by Alphascreen assay; format: cell-based; outline: as §1
D(2) dopamine receptor [4] = target: T1, D(2) dopamine receptor; settings: CHO

T1 sequence (P14416 whole entry): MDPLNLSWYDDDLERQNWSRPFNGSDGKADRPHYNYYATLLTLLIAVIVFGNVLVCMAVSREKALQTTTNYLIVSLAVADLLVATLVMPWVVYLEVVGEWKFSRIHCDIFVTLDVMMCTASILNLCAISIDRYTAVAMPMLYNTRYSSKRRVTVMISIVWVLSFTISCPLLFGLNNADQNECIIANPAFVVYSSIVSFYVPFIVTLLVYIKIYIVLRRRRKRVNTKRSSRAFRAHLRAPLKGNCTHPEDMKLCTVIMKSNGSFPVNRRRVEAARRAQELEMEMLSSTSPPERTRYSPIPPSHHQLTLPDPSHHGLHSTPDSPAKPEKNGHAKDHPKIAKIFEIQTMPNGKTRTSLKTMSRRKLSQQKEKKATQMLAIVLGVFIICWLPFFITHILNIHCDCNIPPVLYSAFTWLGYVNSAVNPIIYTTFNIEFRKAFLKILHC

Compound | Ki (D(2) dopamine receptor [1]) [nM] | pKA (D(2) dopamine receptor [2]) | pKA (D(2) dopamine receptor [3]) | KiH (D(2) dopamine receptor [4]) [nM] | KiL (D(2) dopamine receptor [4]) [µM]
CC(C)COC(=O)N[C@H]1CC[C@H](CCN2CCc3ccccc3C2)CC1 | 5250 | 6.05 |  |  | 
CC(C)(C)OC(=O)N[C@H]1CC[C@@H](CCN2CCc3ccccc3C2)CC1 |  | 7.34 |  |  | 
CC(C)(C)OC(=O)N[C@H]1CC[C@H](CN2CCc3ccccc3C2)CC1 | 355 | 7.18 | 7.48 |  | 
CC(C)(C)OC(=O)Nc1ccc(CCN2CCc3ccccc3C2)cc1 | 550 | 5.95 |  |  | 
NCCc1ccc(O)c(O)c1 |  |  |  | 58 | 3.42
CN(C)C(=O)N[C@H]1CC[C@H](CCN2CCc3ccccc3C2)CC1 |  | 7.19 |  |  | 
CN(C)C(=O)N[C@H]1CC[C@@H](CCN2CCc3ccccc3C2)CC1 |  | 6.96 |  |  | 
O=C(N[C@H]1CC[C@H](CCN2CCc3ccccc3C2)CC1)Oc1ccccc1 | 912 | 5.67 |  |  | 
CC(C)(C)OC(=O)N[C@H]1CC[C@H](CCN2CCN(c3cccc(Cl)c3Cl)CC2)CC1 |  | 7.11 | 7.51 |  | 
CC(C)(C)OC(=O)N[C@H]1CC[C@H](CCN2CCc3ccc([N+](=O)[O-])cc3C2)CC1 | 380 |  |  |  | 
CC(C)(C)OC(=O)N[C@H]1CC[C@@H](CCN2CCN(c3cccc(Cl)c3Cl)CC2)CC1 |  | 6.73 | 6.79 |  | 
CN(C)C(=O)NC[C@H]1CC[C@H](CN2CCN(c3cccc(Cl)c3Cl)CC2)CC1 | 42.7 | 6.92 | 7.56 |  | 
CC(=O)N[C@H]1CC[C@H](CCN2CCc3ccccc3C2)CC1 |  | 6.85 |  |  | 
CC(C)OC(=O)N[C@H]1CC[C@H](CCN2CCc3ccccc3C2)CC1 | 1480 | 6.3 |  |  | 
CC(=O)N[C@H]1CC[C@H](CCN2CCc3ccc(C#N)cc3C2)CC1 | 23.4 |  |  |  | 

Further lines, results first:

Ki (D(2) dopamine receptor [1]) [nM] | pKA (D(2) dopamine receptor [2]) | pKA (D(2) dopamine receptor [3]) | KiH (D(2) dopamine receptor [4]) [nM] | KiL (D(2) dopamine receptor [4]) [µM] | Compound
10.5 |  |  |  |  | CC(C)(C)OC(=O)N[C@H]1CC[C@H](CCN2CCCN(c3cccc(Cl)c3Cl)CC2)CC1
 | 6.45 | 7.1 |  |  | CC(C)(C)OC(=O)N[C@H]1CC[C@H](CCN2CCc3ccccc3C2)CC1
1150 | 6.82 | 6.69 |  |  | CC(C)(C)OC(=O)NC[C@H]1CC[C@H](CN2CCc3ccccc3C2)CC1
 | 7.23 |  |  |  | CCOC(=O)N[C@H]1CC[C@H](CCN2CCc3ccccc3C2)CC1
245 | 6.72 |  |  |  | CC(C)(C)NC(=O)N[C@H]1CC[C@H](CCN2CCc3ccccc3C2)CC1
148 | 6.95 | 6.86 |  |  | CC(C)(C)OC(=O)NC[C@H]1CC[C@H](CN2CCN(c3cccc(Cl)c3Cl)CC2)CC1
 |  | 7.61 |  |  | CN(C)C(=O)N[C@H]1CC[C@H](CCN2CCN(c3cccc(Cl)c3Cl)CC2)CC1
309 | 6.27 | 5.43 |  |  | CC(C)(C)OC(=O)N[C@H]1CC[C@H](CN2CCN(c3cccc(Cl)c3Cl)CC2)CC1
2240 | 6.81 |  |  |  | CC(C)(C)OC(=O)N[C@H]1CC[C@H](CCN2CCc3ccc(C#N)cc3C2)CC1
